Bioassay records deposited in PubChem by several laboratories.
ALR H2O2 inh = human ALR oxidase inhibition via reduced H2O2; P55789; purified ALR, DTT oxidation, H2O2 HRP-luminol luminescence; inhibition, % (concentration not given with the values); 290,000 compounds, 3.8% hits;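 active = mean replicate inhibition above about 79%, with every replicate also reaching it, limit read from the data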
Target sequence (P55789 whole entry, looked up): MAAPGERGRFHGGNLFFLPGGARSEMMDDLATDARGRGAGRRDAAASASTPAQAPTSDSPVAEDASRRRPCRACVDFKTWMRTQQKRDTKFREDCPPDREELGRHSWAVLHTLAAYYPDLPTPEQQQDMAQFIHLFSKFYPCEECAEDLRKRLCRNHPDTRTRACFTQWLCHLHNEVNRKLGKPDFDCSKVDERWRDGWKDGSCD
Rin1 Abl inh = inhibitors of human Rin1-Abl protein interaction; P00519+Q13671; TR-FRET Rin1/Abl binding, biochemical; inhibition, % at 7.35 µM; 360,000 compounds, 0.4% hits; in the data active = inhibition above about 5%, passing the limit was not always enough
UBC13 polyUb = human UBC13 polyubiquitination inhibition. P61088. UBC13 polyubiquitin chain formation, TR-FRET. inhibition, % at 20 µM. 330,000 compounds, 0.47% hits; in the data active = inhibition above about 45%, passing the limit was not always enough
Target sequence (P61088 whole entry, looked up): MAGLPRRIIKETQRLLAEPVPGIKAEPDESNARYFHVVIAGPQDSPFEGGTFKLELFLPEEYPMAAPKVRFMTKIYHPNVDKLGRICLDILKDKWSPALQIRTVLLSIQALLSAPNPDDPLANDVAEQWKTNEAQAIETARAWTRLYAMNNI
RBBP9 inhibitor = blocks human serine hydrolase RBBP9; O75884; recombinant RBBP9, FP-Rh probe fluorescence polarization; inhibition, % at 7.94 µM; 220,000 compounds, 0.2% hits; AID 1515;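 active = inhibition above the campaign mean of all tested compounds plus 3 SD, cut at about 14% in these data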
Target sequence (O75884 whole entry, looked up): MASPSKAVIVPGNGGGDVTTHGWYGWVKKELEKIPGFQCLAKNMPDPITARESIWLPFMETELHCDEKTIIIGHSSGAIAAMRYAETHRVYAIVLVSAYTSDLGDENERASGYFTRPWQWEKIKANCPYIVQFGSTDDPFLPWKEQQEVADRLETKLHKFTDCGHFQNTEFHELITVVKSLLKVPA
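Measured by – fluorescence polarization · Test system – RBBP9 protein · Input – 2.5 µM RBBP9 dispensing solution, before mixing · Measure – percent inhibition from mP, scaled between DMSO and no-protein wells · Benchmarks – DMSO-treated enzyme wells and wells lacking RBBP9 · Times – preincubation 30 min plus labeling 45 min at 25 °C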
SUMO HTRF inh = SUMOylation inhibition. AID 2006. P63279. 290,000 compounds, 0.36% hits. HTRF SUMOylation assay, SAE1/SAE2 + UBC9, in vitro. inhibition, % at 35 µM; in the data active = inhibition above about 50%, passing the limit was not always enough
Target sequence (P63279 whole entry, looked up): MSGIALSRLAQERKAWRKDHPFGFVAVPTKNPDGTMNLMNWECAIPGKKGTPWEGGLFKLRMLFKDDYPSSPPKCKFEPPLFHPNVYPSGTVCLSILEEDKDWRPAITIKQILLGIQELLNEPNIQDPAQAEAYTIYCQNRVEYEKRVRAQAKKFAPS
PREPL inhibitor = inhibitors of human prolyl oligopeptidase-like enzyme PREPL. 320,000 compounds, 0.68% hits. AID 2751. recombinant PREPL, fluorescence polarization activity-based probe. Q4J6C6. inhibition, % at 5.96 µM; in the data active = inhibition above about 43%
Of the large screens only hits and unclear results are named; the others gave an inactive call. Only some compounds are listed: those with a hit (about 4.3% of all), similar ones and a draw of the others.

Cc1cccc(CSc2nn3c(=O)c(C)nnc3s2)c1	ALR H2O2 inh 98.7
Cc1nn(C)c(N)c1-c1ccccc1	none
CCSCc1nnc(SCC(=O)Nc2cccc(C(C)=O)c2)n1C	none
COc1ccc(CCC(C)Nc2cccc(C)c2)cc1 (centres undefined)	ALR H2O2 inh 99
C=CCn1c(-c2ccc([N+](=O)[O-])cc2)n[nH]c1=S	none
COc1ccccc1-c1c(C)oc2c(CN3CCN(C)CC3)c(O)ccc2c1=O	none
Nn1cnnc1N/N=C/c1cc(Br)cc(Br)c1O	none
O=c1c([N+](=O)[O-])c(O)c2ccccc2n1Cc1ccccc1	ALR H2O2 inh 99 (no result: RBBP9 inhibitor)
CCc1ccc(-c2nc(CS(=O)CC(=O)NCc3ccccc3)c(C)o2)cc1 (centres undefined)	ALR H2O2 inh 99 (no result: RBBP9 inhibitor)
O=C(NC1CCCCC1)NC1C2CC3CC(C2)CC1C3 (centres undefined)	none (no result: RBBP9 inhibitor)
CCc1ccc(OCC(O)CN2CCN(c3ccc(OC)cc3)CC2)cc1 (centres undefined)	ALR H2O2 inh 94 (no result: RBBP9 inhibitor)
CC(C)c1ccc(NC(=O)CSc2nc(=O)n(CCCN3CCOCC3)c3c2CCC3)cc1	ALR H2O2 inh 98 (no result: RBBP9 inhibitor, SUMO HTRF inh)
O=C(NC(c1ccc(Cl)cc1)c1c(O)ccc2ccccc12)c1ccccc1 (centres undefined)	none (no result: UBC13 polyUb)
COc1cc(/C=C(\C#N)c2ccccn2)cc(OC)c1O	ALR H2O2 inh 98
COc1ccc(NC(=S)N2CCC3CC2c2c(Cl)cccc23)c(OC)c1 (centres undefined)	none (no result: ALR H2O2 inh, UBC13 polyUb, RBBP9 inhibitor, SUMO HTRF inh, PREPL inhibitor)
CCOC(=O)N1CCC(NC(=O)c2ccc3snnc3c2)CC1	ALR H2O2 inh 98
Cc1ccc2nc(NC(=O)CSc3nc(=O)n(CCN(C)C)c4c3CCCC4)sc2c1	ALR H2O2 inh 98.0 (no result: RBBP9 inhibitor, SUMO HTRF inh)
O=C(CSC1=NCCS1)NC1CCCCC1	none
COC(=O)c1c(NC(=O)C2CCCCC2)sc2c1CC(C)(C)NC2(C)C	none (no result: ALR H2O2 inh, RBBP9 inhibitor)
Cc1cc(=O)oc2cc(O)ccc12	none (no result: RBBP9 inhibitor, SUMO HTRF inh)
Cc1nc(C(=O)N(C)C)nn1-c1cc(Cl)ccc1Cl	none
COc1ccc(-c2csc(=NCCO)n2-c2ccccc2)cc1	ALR H2O2 inh 99 (no result: UBC13 polyUb, RBBP9 inhibitor, PREPL inhibitor)
COc1cc([C@H]2OC[C@H]3[C@@H]2CO[C@H]3c2ccc(O)c(OC)c2)ccc1O	ALR H2O2 inh 98 (no result: RBBP9 inhibitor, SUMO HTRF inh)
CCOc1ccc2nc(-c3cc(NC(C)=O)ccc3O)sc2c1	none
CCn1c(C(C)NC(=O)c2ccc(Cl)cc2)n[nH]c1=S (centres undefined)	none
CCOc1ccc(NCc2cccn2-c2nnc(N3CCC(C(=O)NCCCN4C(C)CCCC4C)CC3)s2)cc1 (centres undefined)	ALR H2O2 inh 99 (no result: RBBP9 inhibitor)
CCN(CC)c1ccc2c(C)c(-c3ccc(N)cc3)c(=O)oc2c1	ALR H2O2 inh 87
COc1cccc(-c2nc(CS(=O)(=O)CC(=O)NCCCN3CCOCC3)c(C)o2)c1	ALR H2O2 inh 98.6 (no result: RBBP9 inhibitor)
COc1ccc(OC)c(S(=O)(=O)Nc2cccc3c(O)cccc23)c1	ALR H2O2 inh 87 (no result: RBBP9 inhibitor, SUMO HTRF inh)
O=C(NCC1CCCO1)c1cc([N+](=O)[O-])ccc1Cl (centres undefined)	ALR H2O2 inh 95.4
O=C(CNS(=O)(=O)c1ccc2ccccc2c1)OCc1csc(-c2ccccc2)n1	ALR H2O2 inh 99
COc1cccc(C(NC(C)=O)c2nc(-c3ccc(F)c(Cl)c3)cs2)c1 (centres undefined)	none (no result: ALR H2O2 inh, UBC13 polyUb, RBBP9 inhibitor, SUMO HTRF inh, PREPL inhibitor)
O=C(O)c1cn(-c2ccc(F)cc2)c2cc(N3CCNCC3)c(F)cc2c1=O	none (no result: ALR H2O2 inh, UBC13 polyUb, RBBP9 inhibitor, SUMO HTRF inh, PREPL inhibitor)
CN(C)c1ccc(C(=S)N2CCN(c3ccccc3)CC2)cc1	ALR H2O2 inh 99
Cc1c(NC(=O)/C(C#N)=C/c2ccc(-c3ccccc3Cl)o2)c(=O)n(-c2ccccc2)n1C	ALR H2O2 inh 87.8
O=C(c1cc(C(=O)c2ccco2)cc(C(=O)c2ccco2)c1)c1ccco1	ALR H2O2 inh 97
CN(C)c1ccc(/C=C2/SC(=O)N(CCN=C3NS(=O)(=O)c4ccccc43)C2=O)cc1	none (no result: ALR H2O2 inh)
COc1cccc(C2CC(c3cccc(OC)c3)n3nc(N)nc3N2)c1 (centres undefined)	none
Cc1ncc(CO)c(CNc2ccc(Oc3ccccc3)cc2)c1O	ALR H2O2 inh 98 (no result: RBBP9 inhibitor, PREPL inhibitor)
COc1ccc(Cc2nc3ccc(C(=O)N(C)CCCN4CCOCC4)cc3o2)cc1	none (no result: RBBP9 inhibitor)
CCCCOc1ccc(CSC2=NCCN2)cc1[N+](=O)[O-]	ALR H2O2 inh 100
O=[N+]([O-])c1c(Nc2ccccn2)cc(Cl)c2nonc12	SUMO HTRF inh 93
